As usually defined, the IC50 is the concentration needed to halve the response being measured. As usually defined, the Ki is the dissociation constant of the complex between target and ligand, obtained from inhibition or displacement. Low values mean higher affinity, high ones lower affinity.

For assay [1], the system named is Human immunodeficiency virus 1. Kind of assay: Antiviral activity against multi drug-resistant HIV1 isolate of subtype C in PHA-stimulated human PBMC assessed as inhibition of p24 antigen production. The assay is classed as functional, organism-based. The conditions noted are these: Human immunodeficiency virus 1, isolate C.
Assay [2] relates to Human immunodeficiency virus 1. Kind of assay: Antiviral activity against multi drug-resistant HIV1 isolate of subtype G in PHA-stimulated human PBMC assessed as inhibition of p24 antigen production. The assay is classed as functional, organism-based. Particulars: Human immunodeficiency virus 1, isolate G.
The subject of assay [3] is Human immunodeficiency virus 1. Kind of assay: Antiviral activity against multi drug-resistant HIV1 isolate of subtype TM in PHA-stimulated human PBMC assessed as inhibition of p24 antigen production. The format is functional, organism-based. Particulars: Human immunodeficiency virus 1, isolate TM.
The test system of assay [4] is Human immunodeficiency virus 1. Kind of assay: Antiviral activity against multi drug-resistant HIV1 isolate of subtype MM in PHA-stimulated human PBMC assessed as inhibition of p24 antigen production. Particulars: Human immunodeficiency virus 1, isolate MM. The format is functional, organism-based.
Assay [5] deals with Human immunodeficiency virus 1. Kind of assay: Antiviral activity against wild type HIV1 isolate ERS104pre in PHA-stimulated human PBMC assessed as inhibition of p24 antigen production. The assay is classed as functional, organism-based. Particulars: Human immunodeficiency virus 1, isolate ERS104pre.
For assay [6], the system named is Human immunodeficiency virus 1. Kind of assay: Ratio of IC50 for multi drug-resistant HIV1 isolate of subtype C to IC50 for wild type HIV1 isolate ERS104pre. The assay is classed as functional. The gist of the method:
(§1)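 Each assay run in duplicate; values are means (±1 SD) from two or three independent experiments. Fold change is the IC50 against each drug-resistant isolate divided by the IC50 against wild-type HIV-1 ERS104pre.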

Assay [7] has as its system Human immunodeficiency virus 1. In words: Ratio of IC50 for multi drug-resistant HIV1 isolate of subtype G to IC50 for wild type HIV1 isolate ERS104pre. The format is functional. The gist of the method: as §1
The subject of assay [8] is Human immunodeficiency virus 1. In words: Ratio of IC50 for multi drug-resistant HIV1 isolate of subtype TM to IC50 for wild type HIV1 isolate ERS104pre. The format is functional. The gist of the method: as §1
Assay [9] deals with Human immunodeficiency virus 1. In words: Ratio of IC50 for multi drug-resistant HIV1 isolate of subtype MM to IC50 for wild type HIV1 isolate ERS104pre. The format is functional. Summed up:
as §1

For assay [10], the system named is Human immunodeficiency virus 1. Kind of assay: Ratio of IC50 for multi drug-resistant HIV1 isolate of subtype JSL to IC50 for wild type HIV1 isolate ERS104pre. The assay is classed as functional. Summed up:
as §1

The subject of assay [11] is Human immunodeficiency virus 1. Kind of assay: Antiviral activity against multi drug-resistant HIV1 isolate of subtype JSL in PHA-stimulated human PBMC assessed as inhibition of p24 antigen production. The format is functional, organism-based. Particulars: Human immunodeficiency virus 1, isolate JSL.
Assay [12] deals with Protease (Human immunodeficiency virus 1, UniProt Q9YQ12). In words: Inhibition of HIV1 protease.
For assay [13], the system named is Human immunodeficiency virus 1. In words: Antiviral activity against HIV1 LAI in human MT2 cells after 7 days by MTT assay. Particulars: Human immunodeficiency virus 1, LAI, MT2, 168 h. The format is functional, organism-based. The gist of the method:
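Human T-lymphoid MT-2 cells were exposed to 100 TCID50 of HIV-1LAI and cultured in the presence of each protease inhibitor. IC50 was determined by MTT assay. Values are means of at least three experiments.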
(In general: Tetrazolium dyes change colour on reduction, which living cells bring about.)

Chain of Protease (Q9YQ12 whole entry): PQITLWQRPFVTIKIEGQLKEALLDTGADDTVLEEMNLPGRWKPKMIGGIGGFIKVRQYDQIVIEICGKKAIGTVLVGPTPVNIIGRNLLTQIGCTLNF

As to `CC(C)CN(C[C@@H](O)[C@H](Cc1ccccc1)NC(=O)O[C@H]1CCOC1)S(=O)(=O)c1ccc(N)cc1`, the concentration for half-maximal inhibition (IC50) in assay [1] is 346 nM; in assay [2] it was 392 nM; in [3] it was 406 nM; in assay [4] it was 313 nM; in [5], 45 nM. Also, the “Ratio IC50” value is recorded as 8 in assay [6]; 9 in assay [7]; 9 in [8]; 7 in assay [9]; 12 in assay [10].

In the case of `Cc1ccccc1CNC(=O)[C@H]1N(C(=O)[C@@H](O)[C@H](Cc2ccccc2)NC(=O)O[C@H]2CO[C@H]3OCC[C@H]32)CSC1(C)C`, the concentration for half-maximal inhibition (IC50) came to 61 nM in assay [1]; 29 nM in assay [2]; 64 nM in assay [3]; 42 nM in assay [4]; 235 nM in assay [11]; 31 nM in assay [5]. Moreover, the IC50 in assay [13] worked out at 9 nM. Besides, the “Ratio IC50” value in [6] amounted to 2; in assay [7], 1; in [8], 2; in assay [9], 1; in assay [10], 8. The compound further registered an inhibition constant (Ki) in assay [12] of 0.0052 nM.

`COc1ccc(CNC(=O)[C@H]2N(C(=O)[C@@H](O)[C@H](Cc3ccccc3)NC(=O)O[C@H]3CO[C@H]4OCC[C@H]43)CSC2(C)C)c(C)c1`: the Ki in assay [12] stood at 2.03 nM. The compound also had a concentration for half-maximal inhibition (IC50) in assay [13] of 51 nM.

`Cc1ccccc1CNC(=O)[C@H]1N(C(=O)[C@@H](O)[C@H](Cc2ccccc2)NC(=O)O[C@@H]2CCOCOC2)CSC1(C)C` gave a Ki in assay [12] of 0.78 nM. That is a sub-nanomolar value.

`Cc1ccccc1CNC(=O)[C@H]1N(C[C@@H](O)[C@H](Cc2ccccc2)NC(=O)O[C@H]2CO[C@H]3OCC[C@H]32)CSC1(C)C` came in with a Ki in assay [12] of 2.6 nM.

The compound `Cc1ccccc1CNC(=O)[C@H]1N(C(=O)[C@@H](O)[C@H](Cc2ccccc2)NC(=O)O[C@@H]2C[C@@H]3CCO[C@@H]3C2)CSC1(C)C` returned a Ki in [12] of 0.29 nM. In assay [13], this compound displayed a 50% inhibitory concentration (IC50) of 13 nM.

Take `Cc1ccccc1CNC(=O)[C@H]1N(C(=O)[C@@H](O)[C@H](Cc2ccccc2)NC(=O)O[C@@H]2C[C@@H]3OCO[C@@H]3C2)CSC1(C)C`: the affinity in assay [12] corresponds to a Ki of 0.65 nM.

Consider `Cc1cc(N)ccc1CNC(=O)[C@H]1N(C(=O)[C@@H](O)[C@H](Cc2ccccc2)NC(=O)O[C@H]2CO[C@H]3OCC[C@H]32)CSC1(C)C`, for which affinity in assay [12] was put at a Ki of 1.01 nM. In assay [13], this compound yielded a half-maximal inhibitory concentration (IC50) of 530 nM.

`Cc1cc(CO)ccc1CNC(=O)[C@H]1N(C(=O)[C@@H](O)[C@H](Cc2ccccc2)NC(=O)O[C@H]2CO[C@H]3OCC[C@H]32)CSC1(C)C` gave a Ki in [12] of 0.31 nM. The IC50 in assay [13] came out at 230 nM.

The compound `Cc1ccccc1CNC(=O)[C@H]1N(C[C@@H](O)[C@H](Cc2ccccc2)NC(=O)O[C@H]2CCOC2)CSC1(C)C` displayed a Ki in assay [12] of 86.2 nM.

`Cc1ccccc1CNC(=O)[C@H]1N(C(=O)[C@@H](O)[C@H](Cc2ccccc2)NC(=O)O[C@H]2CCOC2)CSC1(C)C` came in with a Ki in assay [12] of 0.21 nM. In assay [13], this compound displayed an IC50 of 20 nM.

As to `COC(=O)N[C@H](C(=O)N[C@@H](Cc1ccccc1)[C@@H](O)CN(Cc1ccc(-c2ccccn2)cc1)NC(=O)[C@@H](NC(=O)OC)C(C)(C)C)C(C)(C)C` [ATAZANAVIR], the half-maximal inhibitory concentration (IC50) is 45 nM in assay [1]; 29 nM in assay [2]; 47 nM in assay [3]; 40 nM in [4]; 635 nM in assay [11]; 3 nM in assay [5]. Further, the “Ratio IC50” value in [6] is recorded as 15; in assay [7], 10; in assay [8], 16; in [9] it was 13; in [10] it was 212.

(Values after ChEMBL document CHEMBL1159037, “Synthesis and biological evaluation of novel allophenylnorstatine-based HIV-1 protease inhibitors incorporating high affinity P2-ligands” (Bioorg Med Chem Lett, 2010).)
